In the library only some 1.7% were active in any assay of this set; here they are far more common.
Statin myotox sup – suppression of simvastatin myotoxicity | AID 602340 | actives 0.78% (n = 330,000) | C2C12 myotubes + simvastatin, ATP luminescence, 48 h; scaled: DMSO 0, geranylgeraniol control 100 | rescue of ATP level, % at 7.49 µM;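 active = mean ATP rescue above about 67%, or every replicate alone reaching that limit, limit read from the data, passing the limit was not always enough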;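 note: myotubes were challenged with 10 µM simvastatin during compound exposure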
Vif inh – inhibitors of HIV Vif | HEK293T cells, Vif self-association by quenched fluorescence, imaging, 24 h | inhibition, % at 7.49 µM | actives 0.35% (n = 340,000); in the data active = inhibition above about 50%, passing the limit was not always enough
SR-BI DiI inh – mouse SR-BI HDL lipid transfer inhibition. Q61009. ldlA[mSR-BI] CHO cells, DiI-HDL uptake fluorescence, 3 h. inhibition, % at 12.5 µM. actives 0.96% (n = 320,000). AID 488896;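 active = mean replicate inhibition of at least 70% and a set share of replicates each scoring 70 or more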
Target sequence (Q61009 whole entry, looked up): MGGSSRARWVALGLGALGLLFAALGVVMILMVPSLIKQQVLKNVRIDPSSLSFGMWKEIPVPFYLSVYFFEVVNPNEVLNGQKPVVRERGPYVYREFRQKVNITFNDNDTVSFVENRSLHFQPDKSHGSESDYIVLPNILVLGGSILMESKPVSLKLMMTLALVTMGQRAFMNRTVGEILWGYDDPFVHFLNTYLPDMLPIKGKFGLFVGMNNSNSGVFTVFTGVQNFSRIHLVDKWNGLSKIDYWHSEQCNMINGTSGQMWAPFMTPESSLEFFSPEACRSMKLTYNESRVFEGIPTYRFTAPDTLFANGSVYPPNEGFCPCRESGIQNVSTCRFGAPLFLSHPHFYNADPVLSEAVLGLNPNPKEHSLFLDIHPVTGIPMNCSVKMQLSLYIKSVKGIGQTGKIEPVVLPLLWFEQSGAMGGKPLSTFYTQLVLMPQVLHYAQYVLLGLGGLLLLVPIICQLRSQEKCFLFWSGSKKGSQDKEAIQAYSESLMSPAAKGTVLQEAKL
SR-BI uptake up – SR-BI HDL lipid transfer activation | actives 0.096% (n = 320,000) | activation, % at 12.5 µM | CHO ldlA[mSR-BI] cells, DiI-HDL uptake fluorescence, 3 h; 100 = double the neutral-control signal | AID 504775;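 active = mean replicate activation of at least 60% and every replicate at or above 60%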
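Material – SR-BI-overexpressing, LDLR-lacking CHO cells · Medium – BSA-supplemented, HEPES-buffered Ham's F12, pH 7.4 · Doses – single concentration · Times – compound with DiI-HDL co-incubation, 3 h at 37 °C · Measured by – bottom-read fluorescence, 550/595 nm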
Hits are given with their value; ! = repeats disagree.

Screening COc1cccc(-c2cc(C(F)(F)F)n3nc(C(=O)N4CCCCC4c4cccnc4)cc3n2)c1 (configuration not stated) returned Statin myotox sup inactive, Vif inh inactive, SR-BI DiI inh 77 and SR-BI uptake up inactive.
For O=C(c1ccccc1)N1C[C@H]2[C@@H](c3ccccc31)[C@H](CO)N2C(=O)Nc1ccccc1Cl the results were Statin myotox sup inactive.
For COc1ccccc1/C=N/NC(=O)c1cccc(NC(=O)c2ccccc2Cl)c1 the results were Vif inh inactive, SR-BI DiI inh 77 and SR-BI uptake up inactive.
C[C@H](O)C#Cc1cnc2c(c1)C(=O)N([C@H](C)CO)C[C@@H](C)[C@H](CN(C)C(=O)Cc1ccccn1)O2 was read as Statin myotox sup inactive.
For O=C(O)c1ccccc1N/N=C/C1=C(N2CCOCC2)C(=C\c2ccccc2)/CC1 the results were Statin myotox sup inactive, Vif inh inactive, SR-BI DiI inh inactive and SR-BI uptake up inactive.
For Cc1ccc(-c2cc(C(F)F)n3ncc(C(=O)Nc4c(C)nn(Cc5c(Cl)cccc5Cl)c4C)c3n2)cc1 the results were Statin myotox sup inactive, Vif inh inactive, SR-BI DiI inh inactive and SR-BI uptake up inactive.
`C[C@H]1CN([C@@H](C)CO)S(=O)(=O)c2ccc(-c3cccc(F)c3)cc2O[C@H]1CN(C)S(C)(=O)=O` gave Statin myotox sup inactive.
Screening Cc1ccc(NC(=O)CC2SC(=NCC3CCCO3)NC2=O)cc1Cl (configuration not stated) returned Statin myotox sup inactive, Vif inh 86.6, SR-BI DiI inh inactive and SR-BI uptake up inactive.
Screening COc1cc(OC)cc(C(=O)NC(=S)Nc2cc3oc4ccccc4c3cc2OC)c1 returned Statin myotox sup inactive, Vif inh inactive, SR-BI DiI inh 81 and SR-BI uptake up inactive.
`CCN1C(=O)/C(=C2/C(=O)N3c4c(cc(OC(C)=O)cc42)C(C)=CC3(C)C)SC1=S` gave Vif inh inactive, SR-BI DiI inh 86 and SR-BI uptake up inactive.
COc1cc(NC(=O)c2ccco2)c(C(=O)OCC(=O)Nc2ncc(Cl)cc2Cl)cc1OC was read as Vif inh inactive, SR-BI DiI inh inactive and SR-BI uptake up inactive.
C[C@@H](NC(=O)C[C@H]1CC[C@H](NC(=O)Cc2ccccn2)[C@H](CO)O1)c1ccccc1 was read as Statin myotox sup inactive.
`Cc1ccc2nc(SCC(=O)N(CC(C)C)c3c(N)n(CC(C)C)c(=O)[nH]c3=O)[nH]c2c1` gave Statin myotox sup 101, Vif inh inactive, SR-BI DiI inh inactive and SR-BI uptake up inactive.
Screening O=C(OCC(=O)N1CCN(C(=O)c2ccco2)CC1)c1ccccc1OCc1ccc(Cl)cc1 returned Statin myotox sup 133, Vif inh inactive, SR-BI DiI inh inactive and SR-BI uptake up inactive.
`CCCN1[C@@H]2c3ccc(-c4ccccc4F)c(=O)n3C[C@H]1[C@H](CO)[C@H]2C(=O)NCC` gave Statin myotox sup inactive.
`CCOc1ccc(NC(=O)CCSc2nc3c(c(CC)c2C#N)C(=O)CC(C)(C)C3)cc1` gave Statin myotox sup inactive, Vif inh inactive, SR-BI DiI inh inactive and SR-BI uptake up inactive.
CCOc1ccc(NC(=O)CN2CCN(CC(=O)Nc3cccc(F)c3)CC2)cc1 was read as Statin myotox sup inactive, Vif inh inactive, SR-BI DiI inh inactive and SR-BI uptake up inactive.
`C[C@@H]1CN([C@H](C)CO)C(=O)c2cc(C#CC(C)(C)O)cnc2O[C@@H]1CN(C)C(=O)c1ccccc1F` gave Statin myotox sup inactive.
Screening CC(=O)N1CCC(=NNC(=O)c2cc3ccccc3cc2O)CC1 returned Statin myotox sup inactive, Vif inh 50.5, SR-BI DiI inh inactive and SR-BI uptake up inactive.
For O=C(CN1C(=O)NC2(CCCCC2)C1=O)Nc1ccc(N2CCCCC2)cc1 the results were Statin myotox sup inactive, Vif inh inactive, SR-BI DiI inh inactive and SR-BI uptake up inactive.
`Cc1ccccc1CC(=O)Nc1ccon1` gave Statin myotox sup inactive, Vif inh inactive, SR-BI DiI inh inactive and SR-BI uptake up inactive.
Screening FC(F)(F)c1nnc(-c2ccccc2)nc1Oc1ccc(Cl)cc1Cl returned Statin myotox sup inactive, Vif inh 50.6, SR-BI DiI inh inactive and SR-BI uptake up inactive.
For CC1=NN(C(=O)c2csc(C)c2)C(O)(C(F)(F)F)C1 (configuration not stated) the results were Statin myotox sup inactive, SR-BI DiI inh inactive and SR-BI uptake up inactive.
For CCC(C)c1ccccc1NC(=O)c1cc2cccc([N+](=O)[O-])c2[nH]1 (configuration not stated) the results were Vif inh inactive.
Cc1nn(C)cc1CNC(=O)Nc1cccc(Cl)c1 was read as Statin myotox sup 113, Vif inh inactive, SR-BI DiI inh inactive and SR-BI uptake up inactive.
Screening Cc1ccc2c(c1)c1c3n2CC(=C2C(=O)OC(C)(C)OC2=O)NC3CCC1 (configuration not stated) returned Statin myotox sup inactive, Vif inh inactive, SR-BI DiI inh 78 and SR-BI uptake up inactive.
Screening Cc1cc(NC(=O)COC(=O)c2cc([N+](=O)[O-])ccc2N2CCOCC2)ccc1Br returned Vif inh inactive, SR-BI DiI inh 71 and SR-BI uptake up inactive.
`C[C@H](Cc1ccccc1)Nc1ncnc2c1ncn2[C@@H]1O[C@H](CO)[C@@H](O)[C@H]1O` gave Statin myotox sup inactive, Vif inh 64.7, SR-BI DiI inh inactive and SR-BI uptake up inactive.
CCC(=O)Nc1cc(C(F)(F)F)ccc1N1CCOCC1 was read as Statin myotox sup inactive, Vif inh inactive, SR-BI DiI inh inactive and SR-BI uptake up inactive.
Screening CCOc1ccc(CCNC(=O)C2CCN(c3nn4c(=O)cc(C)nc4s3)CC2)cc1OCC returned Vif inh inactive, SR-BI DiI inh 72 and SR-BI uptake up inactive.
CCS(=O)(=O)Nc1ccc2c(c1)C(=O)N(C)C[C@H](OC)[C@@H](C)CN(Cc1ccccn1)[C@H](C)CO2 was read as Statin myotox sup inactive.
CCOC(=O)C1CCCN(Cc2ccc(OC)cc2OC)C1 (configuration not stated) was read as Statin myotox sup inactive, Vif inh 55, SR-BI DiI inh inactive and SR-BI uptake up inactive.
C=CCCC(=O)Nc1nc(C)c(-c2csc(Nc3ccccc3OC)n2)s1 was read as Statin myotox sup inactive, Vif inh inactive, SR-BI DiI inh 71 and SR-BI uptake up inactive.
O=c1c2ccccc2ncn1Cc1nc2ccccc2s1 was read as Statin myotox sup 113.9, Vif inh inactive and SR-BI DiI inh inactive.
`COc1cc(NC(=O)c2cc3c(C)nc4ccccc4c3o2)cc(OC)c1OC` gave Statin myotox sup inactive, Vif inh inactive, SR-BI DiI inh 73.3 and SR-BI uptake up inactive.
Screening CCOc1ccc(CCNC(=O)C2CCCN(c3ncnc4c3nc3n4CCCCC3)C2)cc1 (configuration not stated) returned Statin myotox sup 75.9, Vif inh inactive, SR-BI DiI inh inactive and SR-BI uptake up inactive.
`O=C(CN1C2=NCCCN2c2ccccc21)c1ccc(Br)s1` gave Statin myotox sup 115, Vif inh inactive, SR-BI DiI inh inactive and SR-BI uptake up inactive.
